Experiment [1] deals with Leishmania infantum. Nature of the experiment: Induction of apoptosis in Leishmania infantum promastigotes cells harboring with plasmid pX63 carrying Bcl-XL gene at 40 uM after 24 hrs by TUNEL assay. The format is functional. The method in brief:
(§1)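 Wild-type promastigotes or those transfected with empty pX63, pX63-bcl-XL (HA-tagged) or pX63-hrk (FLAG-tagged) left untreated or exposed to 40 µM drug for 24 h; DNA nicks labelled by TUNEL, imaged by confocal microscopy with PI and DIC; percentage TUNEL-positive cells from image analysis, mean ± SD, n = 3.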

For experiment [2], the system named is Leishmania infantum. As to the kind of experiment: Induction of apoptosis in wild-type Leishmania infantum promastigotes cells at 40 uM after 24 hrs by TUNEL assay. The format is functional. The method in brief: as §1
The subject of experiment [3] is Leishmania infantum. Nature of the experiment: Induction of apoptosis in Leishmania infantum promastigotes cells harboring pX63 expression vector at 40 uM after 24 hrs by TUNEL assay. The format is functional. In short, it runs like this: as §1
Experiment [4] relates to Leishmania infantum. As to the kind of experiment: Antimicrobial activity against Leishmania infantum promastigotes assessed as increase in DNA degradation after 24 hrs by flow cytometry. The format is functional, organism-based. The method in brief: (§2)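 Exponentially growing L. infantum promastigotes (2 × 10^6/ml, strain M/CAN/ES/96/BCN150 MON-1) exposed 24 h to increasing drug concentrations; DNA content analysed by flow cytometry, scoring percentage of hypodiploid cells as DNA degradation.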
A general note: A flow cytometer gives signals particle by particle.

In experiment [5] the test system is Leishmania infantum. As to the kind of experiment: Antimicrobial activity against Leishmania infantum promastigotes assessed as increase in hypodiploid cell formation after 24 hrs by flow cytometry. The format is functional, organism-based. The method in brief: as §2
Experiment [6] concerns Leishmania infantum. As to the kind of experiment: Antimicrobial activity against Leishmania infantum promastigotes. The class given is functional. Conditions: read-out: LD50 (the source's name). The method in brief: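 L. infantum promastigotes (M/CAN/ES/96/BCN150 MON-1), exponentially growing at 2 × 10^6 parasites/ml, incubated 24 h with increasing drug concentrations; stained with 5 µM propidium iodide and dead (PI-positive) parasites counted by flow cytometry; 50% lethal dose estimated from concentration–response fit.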

In experiment [7] the test system is Leishmania infantum. As to the kind of experiment: Induction of apoptosis in Leishmania infantum promastigotes cells harboring with plasmid pX63 carrying Hrk gene at 40 uM after 24 hrs by TUNEL assay. The format is functional. In short, it runs like this:
as §1

SMILES strings stand for the structures.

Consider `CCCCCCCCCCCCCCCCCCOCC(COP(=O)([O-])OCC[N+](C)(C)C)OC` (stereo not given) [EDELFOSINE], for which the Activity was 26.7% in experiment [1]; 42.5% in experiment [2]; 47.4% in experiment [3]; “Dose-dependent effect” in experiment [4]; “Dose-dependent effect” in experiment [5]; 92.5% in experiment [7]. Also, in experiment [6], the LC50 was 27 µM.
For the molecule `CCCCCCCCCCCCCCCCOP(=O)([O-])OCC[N+](C)(C)C` [MILTEFOSINE], the Activity entry in experiment [4] and in experiment [5] was “Dose-dependent effect” in each case. Moreover, in experiment [6], the LC50 was 47 µM.

The values above are taken from ChEMBL document CHEMBL1275508, “Edelfosine induces an apoptotic process in Leishmania infantum that is regulated by the ectopic expression of Bcl-XL and Hrk” (2008).
